Source: ChEMBL document CHEMBL3352044, “Synthesis and structure-activity relationship studies of N-benzyl-2-phenylpyrimidin-4-amine derivatives as potent USP1/UAF1 deubiquitinase inhibitors with anticancer activity against nonsmall cell lung cancer” (J Med Chem, 2014)
≈ marks a conversion by molar mass, not a printed value. One block for each molecule: values may come before it. Calls of active or inactive are those of the source. No cut-off for these calls is given here.

What was measured:
[1] = target: Ubiquitin carboxyl-terminal hydrolase 1/WD repeat-containing protein 48 (Homo sapiens, UniProt O94782); experiment: Inhibition of human USP1/UAF1 using ubiquitin-rhodamine110 substrate by fluorescence assay
[2] = Cytotoxicity against human H1299 cells assessed as reduction in colony formation at 5 uM after 7 days; format: functional; conditions: NCI-H1299, 168 h, read-out: INH
Summary of the method: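 H1299 cells seeded at 200 cells/well, attached overnight, then exposed to 5 μM compound or equal volume DMSO. After 7 days, fixed with 20% methanol and stained with 0.1% crystal violet; percent survival scored versus DMSO control.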

[3] = target: T1, Ubiquitin carboxyl-terminal hydrolase 1/WD repeat-containing protein 48 (Homo sapiens, UniProt O94782+Q8TAF3); experiment: Inhibition of human USP1/UAF1 in human […] cells assessed as increase in Ub-PCNA measured after 4 hrs by Western blotting analysis; format: cell-based
[4] = target: T1, Ubiquitin carboxyl-terminal hydrolase 1/WD repeat-containing protein 48; experiment: Inhibition of human USP1/UAF1 using ubiquitin-rhodamine110 substrate by fluorescence assay
[5] = target: 5-hydroxytryptamine receptor 2B (Homo sapiens) (UniProt P41595); experiment: Inhibition of 5-HT2B (unknown origin) at 10 uM
Summary of the method: (§1)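 Single concentration of 10 μM in an 80-target panel of GPCRs, ion channels and transporters; percent inhibition recorded.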

[6] = Stability of the compound in mouse plasma after 2 hrs; format: ADME, cell-free; conditions: read-out: Stability
Summary of the method: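 Mouse plasma incubation for 2 h; percent compound remaining.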

[7] = Lipophilicity, log D of the compound at pH 7.4 by shake-flask method; format: physicochemical; conditions: buffer
Summary of the method: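 Log D at pH 7.4 by miniaturized (scaled-down) shake-flask method.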

[8] = Permeability of the compound from apical to basolateral direction in human Caco2 cells; format: ADME, cell-based; conditions: caco-2
Homo sapiens = species on record: Homo sapiens; experiment: Inhibition of Calcium channel (unknown origin) at 10 uM
Summary of the method: as §1

[9] = target: 5-hydroxytryptamine receptor 2A (Homo sapiens) (UniProt P28223); experiment: Inhibition of 5-HT2A (unknown origin) at 10 uM
Summary of the method: as §1

[10] = target: T2, Adenosine receptor A3 (Homo sapiens) (UniProt P0DMS8); experiment: Inhibition of adenosine A3 receptor (unknown origin) at 10 uM
T2 sequence (whole entry): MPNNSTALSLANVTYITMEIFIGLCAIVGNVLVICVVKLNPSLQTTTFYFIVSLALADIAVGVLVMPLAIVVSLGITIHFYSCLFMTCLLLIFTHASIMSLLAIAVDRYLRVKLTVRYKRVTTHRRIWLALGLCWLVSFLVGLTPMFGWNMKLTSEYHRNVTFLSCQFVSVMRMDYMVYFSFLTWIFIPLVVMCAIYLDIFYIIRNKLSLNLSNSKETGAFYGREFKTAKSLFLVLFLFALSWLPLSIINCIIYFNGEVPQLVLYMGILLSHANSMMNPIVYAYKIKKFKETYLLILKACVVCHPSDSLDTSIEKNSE
Summary of the method: as §1

Liver microsome [11] = experiment: Half life in rat liver microsomes in presence of NADPH; format: ADME
Summary of the method: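 Rat liver microsomes with NADPH; half-life in minutes.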

[12] = Chemical stability of the compound in PBS buffer at pH 7.4 after 48 hrs; format: physicochemical; conditions: read-out: Stability
Summary of the method: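 PBS buffer pH 7.4 for 48 h; percent compound remaining.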

[13] = target: T3, Peroxisome proliferator-activated receptor gamma (Homo sapiens) (UniProt P37231); experiment: Inhibition of PPARgamma (unknown origin) at 10 uM
T3 sequence (whole entry): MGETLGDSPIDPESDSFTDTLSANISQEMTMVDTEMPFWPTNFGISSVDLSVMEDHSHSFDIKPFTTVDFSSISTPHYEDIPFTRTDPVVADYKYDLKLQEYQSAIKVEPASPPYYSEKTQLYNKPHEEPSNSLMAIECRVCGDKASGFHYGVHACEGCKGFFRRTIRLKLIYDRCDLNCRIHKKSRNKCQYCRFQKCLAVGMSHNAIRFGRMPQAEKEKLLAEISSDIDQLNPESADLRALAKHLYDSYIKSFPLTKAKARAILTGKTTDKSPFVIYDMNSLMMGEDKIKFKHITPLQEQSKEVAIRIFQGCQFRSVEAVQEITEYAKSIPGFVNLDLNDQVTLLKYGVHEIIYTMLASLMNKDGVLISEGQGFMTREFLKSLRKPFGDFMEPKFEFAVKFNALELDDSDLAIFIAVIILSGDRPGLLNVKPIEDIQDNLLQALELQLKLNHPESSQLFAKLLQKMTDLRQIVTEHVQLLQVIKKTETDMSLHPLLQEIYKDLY
Summary of the method: as §1

[14] = Kinetic aqueous solubility of the compound in PBS at pH 7.4; format: physicochemical; conditions: read-out: Kinetic_solubility
[15] = target: Melatonin receptor type 1A (Homo sapiens) (UniProt P48039); experiment: Inhibition of MT1 (unknown origin) at 10 uM
Summary of the method: as §1

Liver = experiment: Half life in mouse liver microsomes; format: ADME
Summary of the method: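 Incubated with mouse liver microsomes in the presence of NADPH, run by a contract lab; read-out is the half-life (T1/2) in minutes.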

[16] = target: T4, 5-hydroxytryptamine receptor 2C (Homo sapiens) (UniProt P28335); experiment: Inhibition of 5-HT2C (unknown origin) at 10 uM
T4 sequence (whole entry): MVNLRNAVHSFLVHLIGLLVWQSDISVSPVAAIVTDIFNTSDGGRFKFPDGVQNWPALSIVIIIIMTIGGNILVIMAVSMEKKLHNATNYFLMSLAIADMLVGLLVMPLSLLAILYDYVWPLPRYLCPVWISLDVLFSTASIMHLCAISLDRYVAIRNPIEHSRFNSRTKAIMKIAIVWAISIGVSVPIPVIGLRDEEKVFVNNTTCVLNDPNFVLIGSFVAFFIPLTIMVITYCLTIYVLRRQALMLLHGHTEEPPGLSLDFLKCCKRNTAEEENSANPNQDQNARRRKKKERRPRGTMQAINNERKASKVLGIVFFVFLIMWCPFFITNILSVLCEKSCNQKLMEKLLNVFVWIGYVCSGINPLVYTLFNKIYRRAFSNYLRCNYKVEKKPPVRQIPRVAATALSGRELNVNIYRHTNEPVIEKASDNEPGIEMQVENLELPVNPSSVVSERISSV
Summary of the method: as §1

Liver microsome [17] = experiment: Half life in human liver microsomes; format: ADME
Summary of the method: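 Human liver microsomes in the presence of NADPH; half-life (min).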

[18] = target: T1, Ubiquitin carboxyl-terminal hydrolase 1/WD repeat-containing protein 48; experiment: Inhibition of human USP1/UAF1 in human […] cells assessed as increase in Ub-PCNA measured at 1 uM after 4 hrs by Western blotting analysis; format: cell-based
[19] = target: T1, Ubiquitin carboxyl-terminal hydrolase 1/WD repeat-containing protein 48; experiment: Inhibition of human USP1/UAF1 in human H1299 cells assessed as reduction in colony formation up to 25 uM after 7 days; format: cell-based

T1 sequence (O94782 whole entry): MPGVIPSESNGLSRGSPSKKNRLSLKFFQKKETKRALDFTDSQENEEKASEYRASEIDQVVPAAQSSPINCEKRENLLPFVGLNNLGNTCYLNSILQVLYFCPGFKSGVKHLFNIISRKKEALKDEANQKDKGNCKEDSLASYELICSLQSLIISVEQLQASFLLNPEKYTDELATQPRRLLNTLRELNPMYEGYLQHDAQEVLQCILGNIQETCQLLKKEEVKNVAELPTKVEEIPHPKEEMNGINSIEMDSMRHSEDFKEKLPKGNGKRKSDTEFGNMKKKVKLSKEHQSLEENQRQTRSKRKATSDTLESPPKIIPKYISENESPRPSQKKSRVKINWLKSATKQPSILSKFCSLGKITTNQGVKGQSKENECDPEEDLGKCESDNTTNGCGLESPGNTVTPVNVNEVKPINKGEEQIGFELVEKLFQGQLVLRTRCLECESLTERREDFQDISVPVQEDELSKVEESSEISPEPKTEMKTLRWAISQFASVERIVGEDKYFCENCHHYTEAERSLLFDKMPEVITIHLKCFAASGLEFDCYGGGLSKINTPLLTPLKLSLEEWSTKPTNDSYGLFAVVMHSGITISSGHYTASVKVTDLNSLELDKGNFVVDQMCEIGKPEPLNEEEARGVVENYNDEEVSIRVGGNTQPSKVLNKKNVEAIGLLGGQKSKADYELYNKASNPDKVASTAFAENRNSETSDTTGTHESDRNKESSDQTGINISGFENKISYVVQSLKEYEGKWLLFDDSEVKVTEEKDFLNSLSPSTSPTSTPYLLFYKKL
T1 sequence (Q8TAF3 whole entry): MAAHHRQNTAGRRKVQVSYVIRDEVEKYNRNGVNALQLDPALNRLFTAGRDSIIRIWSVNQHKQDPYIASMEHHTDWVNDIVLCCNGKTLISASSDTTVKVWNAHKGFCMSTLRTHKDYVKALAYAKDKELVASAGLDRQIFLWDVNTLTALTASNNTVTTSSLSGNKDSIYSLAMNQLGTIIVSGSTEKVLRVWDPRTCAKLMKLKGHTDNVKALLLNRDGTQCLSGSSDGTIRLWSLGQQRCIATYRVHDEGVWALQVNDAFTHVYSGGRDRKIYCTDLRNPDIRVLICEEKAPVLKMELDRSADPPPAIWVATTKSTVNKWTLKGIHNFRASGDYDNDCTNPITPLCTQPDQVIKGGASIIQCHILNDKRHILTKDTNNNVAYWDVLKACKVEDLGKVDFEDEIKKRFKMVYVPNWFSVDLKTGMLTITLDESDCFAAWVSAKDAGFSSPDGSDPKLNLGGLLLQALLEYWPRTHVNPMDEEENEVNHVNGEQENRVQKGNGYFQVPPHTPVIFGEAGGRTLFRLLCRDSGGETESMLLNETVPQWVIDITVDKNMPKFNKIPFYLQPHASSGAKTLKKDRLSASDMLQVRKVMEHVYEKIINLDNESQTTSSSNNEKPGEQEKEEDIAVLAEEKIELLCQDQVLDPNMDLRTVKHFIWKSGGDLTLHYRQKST
Chain of Ubiquitin carboxyl-terminal hydrolase 1/WD repeat-containing protein 48 (Homo sapiens, UniProt O94782) (O94782 whole entry): as the sequence (O94782 whole entry) above
Chain of Ubiquitin carboxyl-terminal hydrolase 1/WD repeat-containing protein 48 (Homo sapiens, UniProt O94782) (Q8TAF3 whole entry, further chain): as the sequence (Q8TAF3 whole entry) above
Chain of Melatonin receptor type 1A (Homo sapiens) (P48039 whole entry): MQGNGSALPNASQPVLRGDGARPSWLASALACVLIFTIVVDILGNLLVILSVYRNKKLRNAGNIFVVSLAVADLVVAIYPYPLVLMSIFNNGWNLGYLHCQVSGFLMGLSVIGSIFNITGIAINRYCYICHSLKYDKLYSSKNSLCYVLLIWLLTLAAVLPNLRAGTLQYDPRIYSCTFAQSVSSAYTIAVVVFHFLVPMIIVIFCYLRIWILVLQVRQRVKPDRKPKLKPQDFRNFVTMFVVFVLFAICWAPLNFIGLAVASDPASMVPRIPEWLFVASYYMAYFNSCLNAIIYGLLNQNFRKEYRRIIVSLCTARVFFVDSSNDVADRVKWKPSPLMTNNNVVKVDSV
Chain of 5-hydroxytryptamine receptor 2A (Homo sapiens) (P28223 whole entry): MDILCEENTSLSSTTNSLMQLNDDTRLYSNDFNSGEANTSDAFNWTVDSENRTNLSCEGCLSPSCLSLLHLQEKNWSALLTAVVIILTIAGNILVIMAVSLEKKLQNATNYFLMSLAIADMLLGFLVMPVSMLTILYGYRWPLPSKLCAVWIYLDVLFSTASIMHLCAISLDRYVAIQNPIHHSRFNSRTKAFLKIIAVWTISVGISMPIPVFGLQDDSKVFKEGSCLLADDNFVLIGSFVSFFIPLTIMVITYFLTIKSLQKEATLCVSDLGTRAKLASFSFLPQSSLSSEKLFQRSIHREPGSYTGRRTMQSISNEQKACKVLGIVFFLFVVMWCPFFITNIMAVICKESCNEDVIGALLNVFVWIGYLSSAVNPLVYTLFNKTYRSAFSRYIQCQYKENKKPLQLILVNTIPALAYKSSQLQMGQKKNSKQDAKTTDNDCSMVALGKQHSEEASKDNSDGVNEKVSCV
Chain of 5-hydroxytryptamine receptor 2B (Homo sapiens) (P41595 whole entry): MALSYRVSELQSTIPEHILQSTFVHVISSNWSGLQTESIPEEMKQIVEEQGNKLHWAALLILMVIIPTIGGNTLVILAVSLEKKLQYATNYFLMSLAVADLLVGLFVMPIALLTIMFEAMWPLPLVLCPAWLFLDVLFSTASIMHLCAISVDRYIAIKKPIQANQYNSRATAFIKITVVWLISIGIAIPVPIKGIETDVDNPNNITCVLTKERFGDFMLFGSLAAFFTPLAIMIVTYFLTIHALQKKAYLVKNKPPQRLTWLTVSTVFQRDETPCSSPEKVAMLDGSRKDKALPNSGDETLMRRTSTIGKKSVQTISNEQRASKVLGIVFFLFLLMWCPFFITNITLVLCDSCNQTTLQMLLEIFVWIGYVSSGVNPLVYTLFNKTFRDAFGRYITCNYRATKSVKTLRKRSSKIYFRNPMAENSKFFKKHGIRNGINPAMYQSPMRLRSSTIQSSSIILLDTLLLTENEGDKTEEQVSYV

IC50 [1]: 80 nM
Compound: CC(C)c1ccccc1-c1nc(NCc2ccc(-c3cccnc3)cc2)c2occc2n1
inhibition at 5 µM [2]: > 70%

IC50 [4]: Not Active
Compound: FC(F)(F)c1ccc(-c2nc(NCc3ccc(-c4cccnc4)cc3)c3ccccc3n2)cc1

IC50 [1]: 70 nM
Compound: COc1cnc(-c2ccccc2C(C)C)nc1NCc1ccc(-c2cccnc2)cc1
inhibition at 5 µM [2]: > 70%

IC50 [4]: Not Active
Compound: c1cncc(-c2ccc(CNc3nc(-n4ccnc4)nc4ccccc34)cc2)c1

IC50 [4]: Not Active
Compound: FC(F)(F)c1cccc(-c2nc(NCc3ccc(-c4cccnc4)cc3)c3ccccc3n2)c1

IC50 [4]: Not Active
Compound: c1cncc(-c2ccc(CNc3nc(C4CCCC4)nc4ccccc34)cc2)c1

IC50 [4]: Not Active
Compound: c1cncc(-c2ccc(CNc3nc(N4CCOCC4)nc4ccccc34)cc2)c1

IC50 [4]: Not Active
Compound: c1cncc(-c2ccc(CNc3nc(N4CCCC4)nc4ccccc34)cc2)c1

More lines, now with the values behind:

Compound: FC(F)(F)c1ccccc1-c1nc(NCc2cccs2)c2ccccc2n1
IC50 [1]: 7900 nM
inhibition [3]: Dose-dependent effect

Compound: Cc1cnc(-c2ccccc2C(C)C)nc1NCC1CCN(C)CC1
IC50 [4]: Not Active

Compound: Cc1cnc(-c2ccccc2C(C)C)nc1NCc1ccc(-n2ccnn2)cc1
inhibition [5]: > 50%
remaining at 2 h [6]: 99%
logD [7]: 1.97
Papp [8]: 22.98 ×10⁻⁶ cm/s
inhibition (Homo sapiens): > 50%
inhibition [9]: > 50%
inhibition [10]: > 50%
t1/2 (Liver microsome [11]): 15 min
remaining at 48 h [12]: 99%
inhibition [13]: > 50%
solubility kinetic [14]: 86 µM (≈ 33.1 µg/mL)
inhibition [15]: > 50%
inhibition at 5 µM [2]: > 70%
t1/2 (Liver): 15 min
inhibition [16]: > 50%
t1/2 (Liver microsome [17]): 26 min

Compound: Cc1cnc(-c2ccccc2C(C)C)nc1NCC1CCN(c2cccnc2)CC1
IC50 [1]: 80 nM
Activity [18]: Active
inhibition [3]: Dose-dependent effect
inhibition at 5 µM [2]: > 70%

Compound: Cc1cnc(-c2ccccc2C2COC2)nc1NCc1ccc(-n2ccnn2)cc1
inhibition [19]: inactive
t1/2 (Liver microsome [11]): > 30 min
IC50 [4]: Not Active

Compound: Cc1cnc(-c2ccccc2C(C)C)nc1NCc1ccc(-n2ccnc2)cc1
IC50 [1]: 300 nM
inhibition at 5 µM [2]: > 70%

Compound: Cc1cnc(-c2ccccc2C2COC2)nc1NCc1ccc(-c2cccnc2)cc1
t1/2 (Liver microsome [11]): > 30 min
IC50 [4]: Not Active
